Laboratory results taken from ChEMBL document CHEMBL3243985, “Synthesis of two metabolites of (+)-propoxyphene” (J Med Chem, 1977).
Calls of active or inactive are those of the source. The calls are words filed in the database; no cut-off is given here.

What was measured:
[1] = species on record: Mus musculus; experiment: Toxicity in mouse assessed as scratching at injection site at 1 mg/ml; format: organism-based; settings: in vivo
[2] = tested on: Mus musculus; experiment: Analgesic activity in sc dosed mouse assessed as inhibition of acetic acid-induced writhing; format: functional
Procedure, shortened: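 Test agents were given to mice by subcutaneous injection, and doses were expressed in mg/kg. The ED50 was derived from the dose-response data and reported with 95% confidence limits.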

[3] = tested on: Mus musculus; experiment: Analgesic activity in sc dosed mouse assessed as inhibition of acetic acid-induced writhing measured at 30 to 60 mins; format: functional, organism-based
[4] = tested on: Mus musculus; experiment: Analgesic activity in sc dosed mouse assessed as peak inhibition of acetic acid-induced writhing measured at 5 to 15 mins; format: functional, organism-based
[5] = tested on: Mus musculus; experiment: Analgesic activity in sc dosed mouse assessed as inhibition of acetic acid-induced writhing in presence of 10 mg/kg naloxone; format: functional, organism-based; design: dose 10 mg/kg; settings: at 10 mg/kg
[6] = tested on: Mus musculus; experiment: Analgesic activity in mouse assessed as inhibition of acetic acid-induced writhing at 100 mg/kg, sc; format: functional, organism-based; design: dose 100 mg/kg

Row | Structure (SMILES) | Activity [1] | ED50 [2] [mg/kg] | inhibition [3] | inhibition [4] | inhibition [5] | inhibition [6]
1 | CCC(=O)O[C@](Cc1ccccc1)(c1ccccc1)[C@H](C)CN | Toxic | 25 | Active | Active | inactive | –
2 | CCC(=O)OC(Cc1ccccc1)(c1ccccc1)C(C)CN.Cl (racemic) | Toxic | 51 | Active | Active | inactive | –
3 | CCC1=NCC(C)C(Cc2ccccc2)(c2ccccc2)O1 (racemic) | – | – | – | – | – | inactive
4 | CCC(=O)O[C@](Cc1ccccc1)(c1ccccc1)[C@H](C)CN(C)C [PROPOXYPHENE] | – | 6.9 | – | – | – | –
